GASC1 inh – inhibitors of human demethylase GASC-1 KDM4C; 96,000 tested, 0.15% active; inhibition, % at 12.5 µM; GST-KDM4C 2-372, H3K9me3 peptide, LANCE TR-FRET; AID 720574; Q9H3R0;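 active means mean replicate inhibition above about 25%, with at least 55% of replicates also reaching it, limit read from the data, passing the limit was not always enough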
Target sequence (Q9H3R0 2-372 limits assumed): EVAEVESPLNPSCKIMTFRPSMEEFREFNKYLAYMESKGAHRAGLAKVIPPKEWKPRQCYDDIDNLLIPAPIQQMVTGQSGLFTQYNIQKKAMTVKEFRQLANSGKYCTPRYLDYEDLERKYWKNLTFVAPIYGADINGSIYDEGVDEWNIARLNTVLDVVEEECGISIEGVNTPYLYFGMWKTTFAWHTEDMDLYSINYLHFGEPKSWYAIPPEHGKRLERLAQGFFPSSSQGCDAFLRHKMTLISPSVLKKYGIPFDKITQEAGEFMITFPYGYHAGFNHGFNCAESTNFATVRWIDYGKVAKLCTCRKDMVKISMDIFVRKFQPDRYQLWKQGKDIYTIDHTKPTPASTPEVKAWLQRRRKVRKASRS
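System: N-terminal GST-fused human GASC-1 (KDM4C) fragment, residues 2-372; amount: enzyme final amount 10 nM; incubation: reaction 30 min RT, detection step 1 h RT; medium: HEPES buffer, pH 7.5, plus ascorbate; technique: LANCE TR-FRET, Eu antibody, ULight-streptavidin, EDTA, ex 340 nm, em 618/671 nm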
IDH1 mut inh – inhibitors of human IDH1 R132H. O75874. IDH1 R132H reductase, diaphorase/resazurin fluorescence, 60 min. inhibition, % at 10 µM. 70,000 tested, 0.18% active; in the data active means inhibition above about 34%
Of the large screens only hits and unclear results are named; the others gave an inactive call. The list is not random: actives were taken first. Their share in the collection is about 0.19%.

COc1ccc(C#Cc2ccc3c(c2)[C@@H]2[C@@H](CCN2S(=O)(=O)c2ccccc2F)[C@@H](CO)N3C)cc1	GASC1 inh 48 (no result: IDH1 mut inh)
CN(C)c1ccc2c(c1)[C@@H]1C[C@@H](CC(=O)N3CCc4ccccc4C3)O[C@@H](CO)[C@@H]1O2	none
CCNC(=O)CCc1nc(-c2ccc(OC)cc2)no1	none (no result: GASC1 inh)
COC(=O)C[C@@H]1C[C@@H]2c3cc(N(C)C)ccc3O[C@@H]2[C@H](CO)O1	none (no result: GASC1 inh)
COC(OC)C1Nc2ccccc2C(=O)N1c1cccc(C(F)(F)F)c1 (stereo not drawn)	none (no result: GASC1 inh)
CN(C)c1ccc2c(c1)[C@H]1C[C@H](CC(=O)NCC3CC3)O[C@@H](CO)[C@H]1O2	none
O=C(Nc1ccccc1C(=O)O)c1cccc(S(=O)(=O)NCc2ccccc2)c1	none (no result: GASC1 inh)
O=C(Nc1ccc(Cl)cc1)N[C@H]1CC[C@H](CCNC(=O)c2ccccc2F)O[C@H]1CO	GASC1 inh 40, IDH1 mut inh 43
CN(C)c1ccc2c(c1)[C@H]1C[C@H](CC(=O)N3CCCCC3)O[C@@H](CO)[C@H]1O2	GASC1 inh 30 (no result: IDH1 mut inh)
O=S(=O)(Nc1cccnc1)c1cccc(S(=O)(=O)c2ccc(Cl)c(Cl)c2)c1	IDH1 mut inh 47 (no result: GASC1 inh)
O=C(O)C[C@@H]1C[C@@H]2c3cc(NC(=O)CC4CC4)ccc3O[C@@H]2[C@@H](CO)O1	GASC1 inh 38, IDH1 mut inh 60
COC(=O)C[C@H]1C[C@H]2c3cc(N(C)C)ccc3O[C@H]2[C@@H](CO)O1	GASC1 inh 36
O=C(N/N=C/c1ccc(O)c(O)c1O)c1ccccc1O	none (no result: GASC1 inh)
CN(C)c1ccc2c(c1)[C@@H]1C[C@H](CC(=O)N3CCCCC3)O[C@H](CO)[C@@H]1O2	GASC1 inh 46 (no result: IDH1 mut inh)
CN1C(=O)c2cc(NC(=O)Nc3ccccc3Cl)ccc2OC[C@@H]2O[C@@H](CC(=O)O)CC[C@@H]21	none (no result: IDH1 mut inh)
CCN(CC(=O)Nc1ccccc1C)S(=O)(=O)c1ccc(Br)cc1	none (no result: GASC1 inh)
CN([NH2+][O-])c1cc(O)ccc1O	IDH1 mut inh 69 (no result: GASC1 inh)
Cc1cc(C)c(C#N)c(SCCS(=O)(=O)c2nc3ccccc3s2)n1	none (no result: GASC1 inh)
CC(=O)N[C@H]1[C@H](O[C@@H]2[C@@H](O)[C@H](C)O[C@@H](Oc3ccc4c(=O)c(-c5ccc(O)cc5)coc4c3)[C@@H]2O)O[C@H](CO)[C@@H](O[C@@H]2O[C@@H](C)[C@H](O)[C@@H](O)[C@H]2O)[C@@H]1O	none (no result: GASC1 inh)
Cc1cc(C)c(C#N)c(SCC(O)CS(=O)(=O)c2ccc(C(C)(C)C)cc2)n1 (stereo not drawn)	none (no result: GASC1 inh)
COC(=O)c1ccccc1NC(=O)NCc1ccc(C(=O)O)cc1	none (no result: GASC1 inh)
COC(=O)c1ccccc1NC(=O)C1CC(c2cc(Cl)c(OC)cc2OC)=NO1 (stereo not drawn)	none (no result: GASC1 inh)
CCOC(=O)c1cnc(SC2CC(=O)N(c3cccc(F)c3)C2=O)nc1N (stereo not drawn)	none (no result: GASC1 inh)
CC1Cc2ccc3c(c2C(O)C1)C(=O)c1cccc(O)c1C3O (stereo not drawn)	none (no result: GASC1 inh)
CN(C)c1ccc2c(c1)[C@H]1C[C@H](CC(=O)NCCc3ccccc3)O[C@H](CO)[C@H]1O2	none
CN(C)c1ccc2c(c1)[C@@H]1C[C@@H](CC(=O)NCC3CC3)O[C@@H](CO)[C@@H]1O2	GASC1 inh 32
CN(C)c1ccc2c(c1)[C@H]1C[C@@H](CC(=O)N3CCc4ccccc4C3)O[C@@H](CO)[C@H]1O2	none
O=C(Nc1ccc(Cl)cc1)N[C@H]1CC[C@@H](CCNC(=O)c2ccccc2F)O[C@H]1CO	none (no result: GASC1 inh)
CC(O)c1cc(-c2ccc(Cl)cc2Cl)no1 (stereo not drawn)	none (no result: GASC1 inh)
COCCNC(=O)C[C@H]1C[C@@H]2c3cc(N(C)C)ccc3O[C@@H]2[C@@H](CO)O1	GASC1 inh 46
CCCNC(=O)C[C@@H]1C[C@H]2c3cc(NC(=O)CN(C)C)ccc3O[C@H]2[C@H](CO)O1	GASC1 inh 40, IDH1 mut inh 45
CCCNC(=O)C[C@H]1C[C@H]2c3cc(NC(=O)CN(C)C)ccc3O[C@H]2[C@@H](CO)O1	none
O=S(=O)(Nc1ccc(Cl)cn1)c1cccc(S(=O)(=O)c2ccccc2)c1	none (no result: GASC1 inh)
COc1cc2c(cc1O)CCC1C2CCC2(C)C(O)CCC12 (stereo not drawn)	none (no result: GASC1 inh)
N#CC1=C(SCC(=O)Nc2ccccc2C(=O)c2ccccc2)NC(=O)CC1c1ccccc1F (stereo not drawn)	none (no result: GASC1 inh)
CC(C)Cc1nc(SC(C)C(=O)Nc2ccc(Cl)cc2)n[nH]1 (stereo not drawn)	none (no result: GASC1 inh)
CCOC(=O)c1c(NC(=O)COc2cc(C)ccc2C)sc2c1CCC2	none (no result: GASC1 inh)
CC(C)(C)CC(=O)NCc1ccc(S(N)(=O)=O)cc1	none (no result: GASC1 inh)
O=C(O)C[C@@H]1C[C@@H]2c3cc(NC(=O)CC4CC4)ccc3O[C@@H]2[C@H](CO)O1	none
CCCNC(=O)C[C@@H]1C[C@H]2c3cc(N(C)C)ccc3O[C@H]2[C@@H](CO)O1	GASC1 inh 28
Cc1sc2c(c1C)-c1nc(SCC(=O)C(C)(C)C)ncc1S(=O)(=O)N2C	none (no result: GASC1 inh)
CC(C)(O)C(O)Cc1cc2ccc(=O)oc2cc1O (stereo not drawn)	none (no result: GASC1 inh)
O=C(CSc1nnc(-c2ccc(Br)cc2)o1)Nc1ccc(Cl)cc1Cl	none (no result: GASC1 inh)
COc1cccc(NC(=O)N[C@@H]2C=C[C@H](CC(=O)N3CCCCC3)O[C@@H]2CO)c1	none (no result: IDH1 mut inh)
COc1ccc(C#Cc2ccc3c(c2)[C@H]2[C@H](CCN2S(=O)(=O)c2ccccc2F)[C@H](CO)N3C)cc1	none (no result: IDH1 mut inh)
O=C(O)C[C@@H]1C[C@@H]2c3cc(NC(=O)Nc4ccc(C(F)(F)F)cc4)ccc3O[C@@H]2[C@@H](CO)O1	GASC1 inh 34, IDH1 mut inh 50
CCOC(=O)c1c(NC(=S)Nc2cc(OC)c(Cl)cc2OC)sc(C)c1-c1ccccc1	none (no result: GASC1 inh)
CC(C)(C)c1ccc(S(=O)(=O)/C=C/C#N)cc1	IDH1 mut inh 82 (no result: GASC1 inh)
CC(Sc1ncnc2sc3c(c12)CCCC3)C(=O)Nc1ccc(Br)cc1 (stereo not drawn)	none (no result: GASC1 inh)
CC(Oc1ccc(C(C)(C)C)cc1)c1nc(-c2cccnc2)no1 (stereo not drawn)	none (no result: GASC1 inh)
O=C(CC1(O)C(=O)N(Cc2cccc3ccccc23)c2ccccc21)c1ccccc1[N+](=O)[O-] (stereo not drawn)	none (no result: GASC1 inh)
COc1cccc(NC(=O)N[C@@H]2C=C[C@@H](CC(=O)N3CCCCC3)O[C@@H]2CO)c1	GASC1 inh 34 (no result: IDH1 mut inh)
CN(C)c1ccc2c(c1)[C@H]1C[C@H](CC(=O)N3CCCCC3)O[C@H](CO)[C@H]1O2	GASC1 inh 31 (no result: IDH1 mut inh)
O=C(O)C[C@@H]1C[C@H]2c3cc(NC(=O)Nc4ccc(C(F)(F)F)cc4)ccc3O[C@H]2[C@@H](CO)O1	none
Brc1ccc(CNc2nc3ccccc3n2CCN2CCOCC2)cc1	none (no result: GASC1 inh)
C[C@@H]1CCCCO[C@H](CN(C)Cc2ccncc2)[C@H](C)CN([C@@H](C)CO)C(=O)c2cc(NC(=O)CCC(F)(F)F)ccc2O1	GASC1 inh 34, IDH1 mut inh 75
CC(C)c1ccc2c(c1)c1c3c(cncn32)CCC1	none (no result: GASC1 inh)
COCCNC(=O)C[C@@H]1C[C@H]2c3cc(NC(=O)CN(C)C)ccc3O[C@H]2[C@@H](CO)O1	none
O=C(CC1(O)C(=O)N(Cc2ccc(Cl)cc2)c2ccccc21)c1cc2ccccc2oc1=O (stereo not drawn)	none (no result: GASC1 inh)
CN(C)c1ccc2c(c1)[C@@H]1C[C@H](CC(=O)N3CCc4ccccc4C3)O[C@H](CO)[C@@H]1O2	none
CN1C(=O)c2cc(NC(=O)Nc3ccccc3Cl)ccc2OC[C@H]2O[C@@H](CC(=O)O)CC[C@@H]21	GASC1 inh 49 (no result: IDH1 mut inh)
